Measurements as given in ChEMBL document CHEMBL4680189, “Immunosuppressive properties of amino acid and peptide derivatives of mycophenolic acid” (Eur J Med Chem, 2020).
Activity calls are given as the source filed them. No cut-off for these calls is given here. Where a SMILES comes first, the peptide text is derived from it. [ ]: non-standard residue; d: D form. The star is where a group is joined. Mycophenolyl = COc1c(C)c2c(c(O)c1C/C=C(\C)CCC(=O)*)C(=O)OC2; Arg(NO2) = N=C(NCCC[C@H](N)C(=O)O)N[N+](=O)[O-]; βAla = NCCC(=O)O

What was measured:
[1] = tested on: Jurkat; assay: Immunosuppression-mediated cytotoxicity against human Jurkat T cells assessed as reduction in cell viability incubated for 48 hrs by MTT assay; assay type: cell-based
Method in brief: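 Jurkat cells in RPMI-1640 with 10% FBS and P/S, 50×10^3 cells/well, exposed in triplicate to serial dilutions from 1 mg/mL (DMSO/medium) for 48 h at 37 °C, 5% CO2. MTT (5 mg/ml) then added for 3 h. Formazan dissolved in 0.4 N HCl–isopropanol, absorbance read at 570 nm. IC50 from curve fitting; viability at 1 mg/mL used where IC50 could not be reached.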

[2] = Immunosuppression-mediated cytotoxicity against anti-CD3/anti-CD28-stimulated human PBMC cells assessed as reduction in cell viability incubated for 72 hrs by MTT assay; assay type: cell-based
Method in brief: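 PBMC from buffy coats of healthy donors, isolated on a Ficoll gradient with erythrocyte lysis. Plated at 50×10^3 cells/well with anti-CD3/anti-CD28, serial compound dilutions, in triplicate. Incubated 72 h, 37 °C, 5% CO2. MTT added for 3 h, formazan dissolved in acidified isopropanol (0.4 N HCl), A570 read. Three donors averaged; IC50 from curve fit.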

[3] = tested on: Jurkat; assay: Immunosuppression-mediated antiproliferative activity against human Jurkat T cells assessed as inhibition of cell growth incubated for 48 hrs by VPD450 staining based flow cytometry; assay type: functional
Method in brief: (§1)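 Cells stained with VPD450 (2 μL of 1 mM dye per 10-30×10^6 cells in 1 mL PBS, 15 min, 37 °C), washed. PBMC: 50×10^3 cells/well with anti-CD3/anti-CD28, serial compound dilutions, 72 h. Jurkat: 50×10^3 cells/well, 48 h. 37 °C, 5% CO2, triplicate. Dye dilution by flow cytometry; EC50 from curve fit.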

[4] = Immunosuppression-mediated antiproliferative activity against anti-CD3/anti-CD28-stimulated human PBMC cells assessed as inhibition of cell growth incubated for 72 hrs by VPD450 staining based flow cytometry; assay type: functional; method in brief: as §1
[5] = Selectivity index, ratio of IC50 for cytotoxicity against human Jurkat T cells by MTT assay to EC50 for antiproliferative activity against human Jurkat T cells by VPD450 staining based flow cytometry
Method in brief: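 Jurkat IC50 from the 48 h MTT assay (50×10^3 cells/well, triplicate) divided by Jurkat EC50. […] Cells treated 48 h with serial dilutions, then dye dilution read by flow cytometry and fitted.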

[6] = Selectivity index, ratio of IC50 for cytotoxicity against human PBMC by MTT assay to EC50 for antiproliferative activity against human PBMC by VPD450 staining based flow cytometry
Method in brief: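 Ratio of the MTT cytotoxicity IC50 (72 h, stimulated PBMC) to the VPD450 antiproliferative EC50 (72 h, stimulated PBMC), both from fitted concentration-response curves.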

[7] = tested on: PBMC; assay: Immunosuppression-mediated antiproliferative activity against anti-CD3/anti-CD28-stimulated human PBMC cells assessed as inhibition of cell growth incubated for 72 hrs in presence of GMP by VPD450 staining based flow cytometry; assay type: functional
Method in brief: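 VPD450-stained PBMC, 50×10^3 cells/well, anti-CD3/anti-CD28 stimulation, serial compound dilutions plus GMP at 50 μM in the well. Incubated 72 h at 37 °C, 5% CO2, in triplicate. Proliferation read by flow cytometry as dye dilution and expressed relative to controls.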

Structure (SMILES): CC[C@H](C)[C@H](NC(=O)CC/C(C)=C/Cc1c(O)c2c(c(C)c1OC)COC2=O)C(=O)O
- IC50 [1]: 73.7 µM
- IC50 [2]: 20.9 µM
- EC50 [3]: 2.3 µM
- EC50 [4]: 9 µM
- Ratio IC50/EC50 [5]: 33
- Ratio IC50/EC50 [6]: 2.3
- Activity [7]: inactive

Structure (SMILES): COC(=O)C(NC(=O)CC/C(C)=C/Cc1c(O)c2c(c(C)c1OC)COC2=O)C(=O)OC
- IC50 [1]: 101 µM
- IC50 [2]: 3.5 µM
- EC50 [3]: 65 µM
- EC50 [4]: 11 µM
- Ratio IC50/EC50 [5]: 1.6
- Ratio IC50/EC50 [6]: 0.3
- Activity [7]: inactive

Structure (SMILES): COc1c(C)c2c(c(O)c1C/C=C(\C)CCC(=O)N[C@H](C(=O)O)[C@@H](C)O)C(=O)OC2
- IC50 [1]: 43 µM
- IC50 [2]: 82 µM
- EC50 [3]: 83 µM
- EC50 [4]: 119 µM
- Ratio IC50/EC50 [5]: 0.5
- Ratio IC50/EC50 [6]: 0.7
- Activity [7]: inactive

Structure (SMILES): COC(=O)[C@H](CCCNC(=N)N[N+](=O)[O-])NC(=O)CC/C(C)=C/Cc1c(O)c2c(c(C)c1OC)COC2=O
- IC50 [1]: 347 µM
- IC50 [2]: 14 µM
- EC50 [3]: 22.3 µM
- EC50 [4]: 77 µM
- Ratio IC50/EC50 [5]: 16
- Ratio IC50/EC50 [6]: 0.2
- Activity [7]: inactive

Structure (SMILES): COC(=O)C[C@H](NC(=O)CC/C(C)=C/Cc1c(O)c2c(c(C)c1OC)COC2=O)C(=O)OC
- IC50 [1]: 20 µM
- IC50 [2]: 18 µM
- EC50 [3]: 16.7 µM
- EC50 [4]: 8 µM
- Ratio IC50/EC50 [5]: 1.2
- Ratio IC50/EC50 [6]: 2.2
- Activity [7]: inactive

Structure (SMILES): COC(=O)[C@@H](CCCNC(=N)N[N+](=O)[O-])NC(=O)CC/C(C)=C/Cc1c(O)c2c(c(C)c1OC)COC2=O
- IC50 [1]: 572 µM
- IC50 [2]: 71 µM
- EC50 [3]: 69 µM
- EC50 [4]: 95.6 µM
- Ratio IC50/EC50 [5]: 8.2
- Ratio IC50/EC50 [6]: 0.7
- Activity [7]: inactive

Structure (SMILES): COc1c(C)c2c(c(O)c1C/C=C(\C)CCC(=O)N[C@@H](CC(=O)O)C(=O)O)C(=O)OC2
- IC50 [1]: 540 µM
- IC50 [2]: 50 µM
- EC50 [3]: 396 µM
- EC50 [4]: 211 µM
- Ratio IC50/EC50 [5]: 1.4
- Ratio IC50/EC50 [6]: 0.2
- Activity [7]: inactive

Structure (SMILES): COC(=O)[C@H](NC(=O)CC/C(C)=C/Cc1c(O)c2c(c(C)c1OC)COC2=O)[C@H](C)O
- IC50 [1]: 115 µM
- IC50 [2]: 69 µM
- EC50 [3]: 14 µM
- EC50 [4]: 9 µM
- Ratio IC50/EC50 [5]: 8.3
- Ratio IC50/EC50 [6]: 7.3
- Activity [7]: inactive

Structure (SMILES): COc1c(C)c2c(c(O)c1C/C=C(\C)CCC(=O)N[C@@H](C(=O)O)[C@H](C)O)C(=O)OC2
- IC50 [1]: 229 µM
- IC50 [2]: 118 µM
- EC50 [3]: 21.4 µM
- EC50 [4]: 122 µM
- Ratio IC50/EC50 [5]: 11
- Ratio IC50/EC50 [6]: 1
- Activity [7]: inactive

Structure (SMILES): CC[C@H](C)[C@H](N)C(=O)NCCCC[C@H](NC(=O)[C@@H](NC(=O)CC/C(C)=C/Cc1c(O)c2c(c(C)c1OC)COC2=O)[C@@H](C)O)C(=O)N1CCC[C@H]1C(=O)N[C@@H](CCCNC(=N)N[N+](=O)[O-])C(=O)OC (Mycophenolyl-TK(Ile)P[Arg(NO2)]-OMe)
- IC50 [1]: 809 µM
- IC50 [2]: 461 µM
- EC50 [3]: 924 µM
- EC50 [4]: 357 µM
- Ratio IC50/EC50 [5]: 0.9
- Ratio IC50/EC50 [6]: 1.3

Structure (SMILES): COC(=O)[C@H](CCCNC(=N)N[N+](=O)[O-])NC(=O)[C@@H]1CCCN1C(=O)[C@H](CCCCNC(=O)CCN)NC(=O)[C@@H](NC(=O)CC/C(C)=C/Cc1c(O)c2c(c(C)c1OC)COC2=O)[C@@H](C)O (Mycophenolyl-TK(βAla)P[Arg(NO2)]-OMe)
- IC50 [1]: 1020 µM
- IC50 [2]: 526 µM
- EC50 [3]: 941 µM
- EC50 [4]: 211 µM
- Ratio IC50/EC50 [5]: 1.1
- Ratio IC50/EC50 [6]: 2.5
- Activity [7]: inactive

Structure (SMILES): COc1c(C)c2c(c(O)c1C/C=C(\C)CCC(=O)O)C(=O)OC2 [MYCOPHENOLIC ACID]
- IC50 [1]: 60.6 µM
- IC50 [2]: 0.14 µM
- EC50 [3]: 0.3 µM
- EC50 [4]: 0.0301 µM
- Ratio IC50/EC50 [5]: 228
- Ratio IC50/EC50 [6]: 4.6
